In ChEMBL document CHEMBL1144244, “Synthesis and biological activity of enantiomeric pairs of 5-[(E)-cycloalk-2-enylidenemethyl]thiolactomycin congeners” (Bioorg Med Chem Lett, 2008):
Converted amounts (≈) assume the structure as drawn.

Tests used:
Moraxella catarrhalis = test: Antibacterial activity against Moraxella catarrhalis ATCC 25238 by agar dilution method; format: functional
Procedure, shortened: (§1)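 MICs determined by agar dilution following CLSI guideline M7-A6 (2003).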

Haemophilus influenzae = test: Antibacterial activity against Haemophilus influenzae IID983 by agar dilution method; format: functional; procedure, shortened: as §1
Staphylococcus aureus = test: Antibacterial activity against Staphylococcus aureus Smith by agar dilution method; format: functional; procedure, shortened: as §1
[1] = Inhibition of fatty acid synthase type 1 in human HepG2 cells assessed as [1-14C]acetate incorporation into cellular fatty acid; format: cell-based

SMILES | MIC (Moraxella catarrhalis) | MIC (Haemophilus influenzae) | MIC (Staphylococcus aureus) | IC50 [1]
CC1=C(O)[C@@](C)(/C=C2/C=CCCCC2)SC1=O | > 64 µg/mL | > 64 µg/mL | > 64 µg/mL | 0.0254 µg/mL (≈ 0.101 µM)
C=C1C(=O)OC(CCCCCCCC)C1C(=O)O (stereo unspecified) |  |  |  | 0.0074 µg/mL (≈ 0.0291 µM)
C=C/C(C)=C/[C@]1(C)SC(=O)C=C1O | > 128 µg/mL |  | > 128 µg/mL | 0.019 µg/mL (≈ 0.0968 µM)
C=C/C(C)=C/[C@@]1(C)SC(=O)C=C1O | 16 µg/mL (≈ 81.5 µM) | 32 µg/mL (≈ 163 µM) | > 128 µg/mL | > 0.08 µg/mL
C=C/C(C)=C/[C@@]1(C)SC(=O)C(C)=C1O [THIOLACTOMYCIN] | 0.25 µg/mL (≈ 1.19 µM) | 2 µg/mL (≈ 9.51 µM) | 128 µg/mL (≈ 609 µM) | > 0.08 µg/mL
C[C@@]1(/C=C2/C=C\CCCCC2)SC(=O)C=C1O | 64 µg/mL (≈ 256 µM) | > 128 µg/mL | > 128 µg/mL | 0.0246 µg/mL (≈ 0.0983 µM)
O=C(O)c1cn(C2CC2)c2cc(N3CCNCC3)c(F)cc2c1=O [CIPROFLOXACIN] | 0.031 µg/mL (≈ 0.0936 µM) | 0.008 µg/mL (≈ 0.0241 µM) | 0.063 µg/mL (≈ 0.19 µM) | 
C[C@]1(/C=C2/C=C\CCCCC2)SC(=O)C=C1O | 128 µg/mL (≈ 511 µM) | > 128 µg/mL | > 128 µg/mL | 0.0195 µg/mL (≈ 0.0779 µM)
C=C/C(C)=C/[C@]1(C)SC(=O)C(C)=C1O | > 128 µg/mL |  | > 128 µg/mL | 0.0437 µg/mL (≈ 0.208 µM)
C[C@@]1(/C=C2/C=CCCCC2)SC(=O)C=C1O | > 64 µg/mL | > 64 µg/mL | > 64 µg/mL | 0.0226 µg/mL (≈ 0.0956 µM)
CC1=C(O)[C@](C)(/C=C2/C=C\CCCCC2)SC1=O | 64 µg/mL (≈ 242 µM) | > 128 µg/mL | > 128 µg/mL | 0.0116 µg/mL (≈ 0.0439 µM)

Other lines, results leading:

MIC (Moraxella catarrhalis) | MIC (Haemophilus influenzae) | MIC (Staphylococcus aureus) | IC50 [1] | SMILES
> 64 µg/mL | > 64 µg/mL | > 64 µg/mL | 0.0133 µg/mL (≈ 0.0563 µM) | C[C@]1(/C=C2/C=CCCCC2)SC(=O)C=C1O
> 64 µg/mL | > 64 µg/mL | > 64 µg/mL | 0.0149 µg/mL (≈ 0.0595 µM) | CC1=C(O)[C@](C)(/C=C2/C=CCCCC2)SC1=O
64 µg/mL (≈ 242 µM) | > 128 µg/mL | > 128 µg/mL | 0.0418 µg/mL (≈ 0.158 µM) | CC1=C(O)[C@@](C)(/C=C2/C=C\CCCCC2)SC1=O
> 64 µg/mL | > 64 µg/mL | > 64 µg/mL | > 0.08 µg/mL | CC1=C(O)[C@@](C)(/C=C2/C=CCCC2)SC1=O
> 64 µg/mL | > 64 µg/mL | > 64 µg/mL | > 0.08 µg/mL | CC1=C(O)[C@](C)(/C=C2/C=CCCC2)SC1=O
> 64 µg/mL | > 64 µg/mL | > 64 µg/mL | 0.0189 µg/mL (≈ 0.085 µM) | C[C@@]1(/C=C2/C=CCCC2)SC(=O)C=C1O
> 64 µg/mL | > 64 µg/mL | > 64 µg/mL | 0.057 µg/mL (≈ 0.256 µM) | C[C@]1(/C=C2/C=CCCC2)SC(=O)C=C1O
